Read-outs that look alike come from different tables or passages of the source. One block for each compound: values may come before it.
How the values were obtained:
Type in all cases: cell-based, Plasmodium falciparum
P. falciparum 3D7 [1] = details: 48 h; for effect on parasitaemia compared with the control: 2.5 nM compound alone
P. falciparum 3D7 [2] = details: 72 h; for IC50: asynchronous culture, 0.0019–2 µM, ± standard error of the mean; for reduction of P. falciparum parasitaemia by 50%: at the concentrations tested (0.0019–2 µM)
P. falciparum 3D7 [3] = assay: Competition of TCAMS compounds; details: for effect on the increase in parasitaemia promoted by melatonin: 2.5 nM compound with 100 nM melatonin; for effect on the increase in parasitaemia promoted by melatonin / effect on the increase in parasitaemia promoted by serotonin: 48 h; for effect on the increase in parasitaemia promoted by serotonin: 2.5 nM compound with 250 nM serotonin; for classification on the serotonin/melatonin pathway in the parasite: from effects in presence and absence of serotonin or melatonin
Summary of the method: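 Asynchronous P. falciparum 3D7 cultures (1% parasitaemia, 2% haematocrit) were given 2.5 nM test compound with or without 250 nM serotonin or 100 nM melatonin. Incubation was 48 h at 37 °C under mixed gas, with a DMSO solvent control. Cells were stained with SYBR Green-I (1:10,000) and MitoTracker Deep Red (50 nM) for 20 min at 37 °C, then parasitaemia was read by flow cytometry. Survival is relative to solvent; triplicate, 3 independent experiments.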

[4] = read-out: IC50 (nM) 3D7, Table 1
[5] = Plasmodium falciparum, 3D7, 72 h, read-out: IC50 (nM) 3D7, Table 1

Structure (SMILES): COc1ccc2[nH]cc(CCNC(C)=O)c2c1 [Melatonin, melatonin, reference compound]
increase of P. falciparum parasitaemia compared with the control (P. falciparum 3D7 [1]; 100 nM): 15.05%

Structure (SMILES): NCCc1c[nH]c2ccc(O)cc12 [Serotonin, serotonin, reference compound]
increase of P. falciparum parasitaemia compared with the control (P. falciparum 3D7 [1]; 250 nM): 11.86%

IC50 (P. falciparum 3D7 [2]; [4]): 759 ± 131 nM
Structure (SMILES): COc1ccc(CN2C(=S)N(Cc3ccccc3)C(=O)C2CC(=O)Nc2ccccc2)cc1OC (centres unmarked) [TCMDC-123874, COc1ccc(CN2C(CC(= O)Nc3ccccc3)C(= O)N(Cc3ccccc3)C2 = S)cc1OC]

Structure (SMILES): Brc1ccc(Nc2nc(NCc3ccccc3)c3ccccc3n2)cc1 [TCMDC-124574, Brc1ccc(Nc2nc(NCc3ccccc3)c3ccccc3n2)cc1]
IC50 (P. falciparum 3D7 [2]; [5]): 619 ± 213 nM

IC50 (P. falciparum 3D7 [2]; [4]): 80.2 ± 18.9 nM
Structure (SMILES): COc1ccc(C2CC(=O)C3=C(C2)NC(C)=C(C(=O)OC(C)C)C3c2cccc(O)c2)cc1OC (centres unmarked) [TCMDC-125636, COc1ccc(cc1OC)C1CC(= O)C2 = C(C1)NC(C) = C(C2c1cccc(O)c1)C(= O)OC(C)C]

IC50 (P. falciparum 3D7 [2]; [5]): 909 ± 65.1 nM
Structure (SMILES): CCCCCC(C)C(C)c1cc(O)c2c(c1)OC(C)(C)CC2(O)c1ccnn1C (centres unmarked) [TCMDC-131795, CCCCCC(C)C(C)c1cc(O)c2c(OC(C)(C)CC2(O)c2ccnn2C)c1]

Structure (SMILES): O=C1CCCN1CCCNCc1ccc(-c2ccc(-c3nc4cc(C(F)(F)F)ccc4[nH]3)s2)cc1 [TCMDC-132764, OC(= O)C(F)(F)F.FC(F)(F)c1ccc2[nH]c(nc2c1)-c1ccc(s1)-c1ccc(CNCCCN2CCCC2 = O)cc1]
IC50 (P. falciparum 3D7 [2]; [4]): 259 ± 49.4 nM

Structure (SMILES): Fc1ccc2[nH]c(-c3cccc(-c4ccc(CN5CCN(c6ccncc6)CC5)cc4)c3)nc2c1 [TCMDC-132918, OC(= O)C(F)(F)F.Fc1ccc2[nH]c(nc2c1)-c1cccc(c1)-c1ccc(CN2CCN(CC2)c2ccncc2)cc1]
IC50 (P. falciparum 3D7 [2]; [4]): 68.4 ± 6.93 nM

Structure (SMILES): Cn1nccc1C(=O)NCCNCc1ccc(-c2ccc(-c3nc4cc(C(F)(F)F)ccc4[nH]3)s2)cc1 [TCMDC-133018, OC(= O)C(F)(F)F.Cn1nccc1C(= O)NCCNCc1ccc(cc1)-c1ccc(s1)-c1nc2cc(ccc2[nH]1)C(F)(F)F]
IC50 (P. falciparum 3D7 [2]; [4]): 284 ± 125 nM

Structure (SMILES): Clc1ccc2nccc(N3CCC(CN4CCC(c5c[nH]c6ccccc56)CC4)CC3)c2c1 [TCMDC-134281, OC(= O)C(F)(F)F.Clc1ccc2nccc(N3CCC(CN4CCC(CC4)c4c[nH]c5ccccc45)CC3)c2c1]
IC50 (P. falciparum 3D7 [2]; [4]): 72.9 ± 10 nM

Structure (SMILES): COc1ccc(NC(=O)[C@H](CC(C)C)Nc2cc(C)nc(NCCc3ccccc3)n2)cc1 [TCMDC-134778, OC(= O)C(F)(F)F.COc1ccc(NC(= O)[C@H](CC(C)C)Nc2cc(C)nc(NCCc3ccccc3)n2)cc1]
IC50 (P. falciparum 3D7 [2]; [4]): 497 ± 99.5 nM

IC50 (P. falciparum 3D7 [2]; [5]): 434 ± 81.2 nM
Structure (SMILES): COc1cc2nc(NCCc3ccccc3)nc(NCCCc3ccccc3)c2cc1OC [TCMDC-135301, COc1cc2nc(NCCc3ccccc3)nc(NCCCc3ccccc3)c2cc1OC]
effect on the increase in parasitaemia promoted by melatonin (P. falciparum 3D7 [3]): able to inhibit the increase in parasitaemia partially
effect on the increase in parasitaemia promoted by serotonin (P. falciparum 3D7 [3]): unable to prevent the effect of the neurotransmitter on P. falciparum parasitaemia
effect on parasitaemia compared with the control (P. falciparum 3D7 [1]): induced a significant increase in parasitaemia
increase in parasitaemia (P. falciparum 3D7 [1]; 2.5 nM): 9.69%

Structure (SMILES): O=C(c1ccc(F)cc1)N1CCOC(CCN2CCC(c3ccccc3)CC2)(c2ccc(Cl)c(Cl)c2)C1 (centres unmarked) [TCMDC-135334, Fc1ccc(cc1)C(= O)N1CCOC(CCN2CCC(CC2)c2ccccc2)(C1)c1ccc(Cl)c(Cl)c1]
reduction of P. falciparum parasitaemia by 50% (P. falciparum 3D7 [2]): could not reduce P. falciparum parasitaemia by 50%

IC50 (P. falciparum 3D7 [2]; [4]): 442 ± 78.8 nM
Structure (SMILES): COc1cc(NC(=O)N2CCOC(CCN3CCC4(CCc5ccccc54)CC3)(c3ccc(Cl)c(Cl)c3)C2)cc(OC)c1 (centres unmarked) [TCMDC-135338, COc1cc(NC(= O)N2CCOC(CCN3CCC4(CCc5ccccc45)CC3)(C2)c2ccc(Cl)c(Cl)c2)cc(OC)c1]

Structure (SMILES): CCOc1ccc(C(=O)N2CCOC(CCN3CCC(c4ccccc4)CC3)(c3ccc(Cl)c(Cl)c3)C2)cc1 (centres unmarked) [TCMDC-135344, CCOc1ccc(cc1)C(= O)N1CCOC(CCN2CCC(CC2)c2ccccc2)(C1)c1ccc(Cl)c(Cl)c1]
IC50 (P. falciparum 3D7 [2]; [4]): 462 ± 185 nM

IC50 (P. falciparum 3D7 [2]; [4]): 75.5 ± 18.2 nM
Structure (SMILES): COc1cc(NC(=O)N2CCOC(CCN3CCC4(CCc5ccccc54)CC3)(c3ccc(Cl)c(Cl)c3)C2)cc(OC)c1OC (centres unmarked) [TCMDC-135346, COc1cc(NC(= O)N2CCOC(CCN3CCC4(CCc5ccccc45)CC3)(C2)c2ccc(Cl)c(Cl)c2)cc(OC)c1OC]

IC50 (P. falciparum 3D7 [2]; [5]): 1210 ± 315 nM
Structure (SMILES): COc1cc2nc(NCCc3ccccc3)nc(N(C)Cc3ccccc3)c2cc1OC [TCMDC-135385, COc1cc2nc(NCCc3ccccc3)nc(N(C)Cc3ccccc3)c2cc1OC]
effect on the increase in parasitaemia promoted by melatonin (P. falciparum 3D7 [3]): unable to block their effects on the erythrocyte cycle
effect on the increase in parasitaemia promoted by serotonin (P. falciparum 3D7 [3]): unable to prevent the effect of the neurotransmitter on P. falciparum parasitaemia
effect on parasitaemia compared with the control (P. falciparum 3D7 [1]): induced a significant increase in parasitaemia

IC50 (P. falciparum 3D7 [2]; [5]): 734 ± 162 nM
Structure (SMILES): COc1cc2nc(NCCc3ccccc3)nc(NCc3cc(C)no3)c2cc1OC [TCMDC-135435, COc1cc2nc(NCCc3ccccc3)nc(NCc3cc(C)no3)c2cc1OC]
effect on the increase in parasitaemia promoted by melatonin (P. falciparum 3D7 [3]): able to inhibit the increase in parasitaemia partially
effect on the increase in parasitaemia promoted by serotonin (P. falciparum 3D7 [3]): unable to prevent the effect of the neurotransmitter on P. falciparum parasitaemia
effect on parasitaemia compared with the control (P. falciparum 3D7 [1]): did not significantly affect parasitaemia compared with the control

IC50 (P. falciparum 3D7 [2]; [5]): 287 ± 24.2 nM
Structure (SMILES): COc1cc2nc(NCCc3ccccc3)nc(NCc3cnn(C)c3C)c2cc1OC [TCMDC-135459, COc1cc2nc(NCCc3ccccc3)nc(NCc3cnn(C)c3C)c2cc1OC]
effect on the increase in parasitaemia promoted by melatonin (P. falciparum 3D7 [3]): unable to block their effects on the erythrocyte cycle
effect on the increase in parasitaemia promoted by serotonin (P. falciparum 3D7 [3]): unable to prevent the effect of the neurotransmitter on P. falciparum parasitaemia
effect on parasitaemia compared with the control (P. falciparum 3D7 [1]): induced a significant increase in parasitaemia

IC50 (P. falciparum 3D7 [2]; [4]): 336 ± 176 nM
Structure (SMILES): COc1ccc2ncc(F)c([C@H](O)CN3CCC(NCc4ccc5c(c4)NC(=O)CO5)CC3)c2c1 [TCMDC-135829, Cl.COc1ccc2ncc(F)c([C@H](O)CN3CCC(CC3)NCc3ccc4OCC(= O)Nc4c3)c2c1]

IC50 (P. falciparum 3D7 [2]; [4]): 110 ± 46.2 nM
Structure (SMILES): Cc1cc(NC(=O)NCCN2CCC(NC(=O)c3ccc(Cl)cc3)CC2)c2ccccc2n1 [TCMDC-136171, Cc1cc(NC(= O)NCCN2CCC(CC2)NC(= O)c2ccc(Cl)cc2)c2ccccc2n1]

IC50 (P. falciparum 3D7 [2]; [5]): 216 ± 15.4 nM
Structure (SMILES): CCN(CCNc1nc(NCCc2cnc[nH]2)nc(N(CCC#N)Cc2ccccc2)n1)c1cccc(C)c1 [TCMDC-139258, CCN(CCNc1nc(NCCc2cnc[nH]2)nc(n1)N(CCC#N)Cc1ccccc1)c1cccc(C)c1]

IC50 (P. falciparum 3D7 [2]; [4]): 98.2 ± 25.1 nM
Structure (SMILES): COc1cc(C)nc2ccc(NC(=O)c3ccc(C(=O)Nc4ccc5nc(C)cc(OC)c5c4)cc3)cc12 [TCMDC-139502, COc1cc(C)nc2ccc(NC(= O)c3ccc(cc3)C(= O)Nc3ccc4nc(C)cc(OC)c4c3)cc12]

Structure (SMILES): O=C(/C=C/c1ccc(Cl)c(Cl)c1)Nc1cccc(CN2CCC(c3c[nH]c4ccc(O)cc34)CC2)c1 [TCMDC-139634, Oc1ccc2[nH]cc(C3CCN(Cc4cccc(NC(= O)\C = C\c5ccc(Cl)c(Cl)c5)c4)CC3)c2c1]
effect on the increase in parasitaemia promoted by melatonin (P. falciparum 3D7 [3]): could inhibit the increase in parasitaemia promoted by melatonin thoroughly
effect on the increase in parasitaemia promoted by serotonin (P. falciparum 3D7 [3]): able to inhibit the increase in parasitaemia
classification on the serotonin/melatonin pathway in the parasite (P. falciparum 3D7 [3]): potential partial agonists of this pathway in the parasite
effect on parasitaemia compared with the control (P. falciparum 3D7 [1]): induced a significant increase in parasitaemia
IC50 (P. falciparum 3D7 [2]; [4]): 346 ± 47.5 nM

Structure (SMILES): O=C(/C=C/c1ccc(Cl)c(Cl)c1)N1CCC(CN2CCC(c3c[nH]c4ccc(O)cc34)CC2)CC1 [TCMDC-139786, Oc1ccc2[nH]cc(C3CCN(CC4CCN(CC4)C(= O)\C = C\c4ccc(Cl)c(Cl)c4)CC3)c2c1]
effect on the increase in parasitaemia promoted by melatonin (P. falciparum 3D7 [3]): could inhibit the increase in parasitaemia promoted by melatonin thoroughly
effect on the increase in parasitaemia promoted by serotonin (P. falciparum 3D7 [3]): partially inhibited the increase in parasitaemia promoted by serotonin
classification on the serotonin/melatonin pathway in the parasite (P. falciparum 3D7 [3]): potential partial agonists of this pathway in the parasite
effect on parasitaemia compared with the control (P. falciparum 3D7 [1]): induced a significant increase in parasitaemia
IC50 (P. falciparum 3D7 [2]; [4]): 138 ± 23.9 nM

Structure (SMILES): CS(=O)(=O)Nc1ccc2[nH]cc(C3CCN(CC4CCN(C(=O)/C=C/c5ccc(Cl)c(Cl)c5)CC4)CC3)c2c1 [TCMDC-139813, CS(= O)(= O)Nc1ccc2[nH]cc(C3CCN(CC4CCN(CC4)C(= O)\C = C\c4ccc(Cl)c(Cl)c4)CC3)c2c1]
effect on the increase in parasitaemia promoted by melatonin (P. falciparum 3D7 [3]): able to inhibit the increase in parasitaemia partially
effect on the increase in parasitaemia promoted by serotonin (P. falciparum 3D7 [3]): partially inhibited the increase in parasitaemia promoted by serotonin
effect on parasitaemia compared with the control (P. falciparum 3D7 [1]): did not significantly affect parasitaemia compared with the control
IC50 (P. falciparum 3D7 [2]; [4]): 116 ± 49.1 nM

Structure (SMILES): O=C(NC1CCC(CN2CCC(c3c[nH]c4ccccc34)CC2)CC1)c1cc(-c2ccc(F)cc2F)ccc1O (centres unmarked) [TCMDC-139894, Oc1ccc(cc1C(= O)NC1CCC(CN2CCC(CC2)c2c[nH]c3ccccc23)CC1)-c1ccc(F)cc1F]
reduction of P. falciparum parasitaemia by 50% (P. falciparum 3D7 [2]): could not reduce P. falciparum parasitaemia by 50%

Structure (SMILES): O=C(Nc1ccccc1)N(Cc1cccc(-c2cccc(CNCc3ccc4c(c3)OCO4)c2)c1)C1CCN(Cc2ccccc2)CC1 [TCMDC-140590, OC(= O)C(F)(F)F.O = C(Nc1ccccc1)N(Cc1cccc(c1)c1cccc(CNCc2ccc3OCOc3c2)c1)C1CCN(Cc2ccccc2)CC1]
IC50 (P. falciparum 3D7 [2]; [4]): 285 ± 144 nM

IC50 (P. falciparum 3D7 [2]; [4]): 215 ± 27.9 nM
Structure (SMILES): CC[C@H](NC(=O)c1c(CC2CCN(CC(C)=O)CC2)c(-c2ccccc2)nc2ccccc12)c1ccccc1 [TCMDC-141946, CC[C@H](NC(= O)c1c(CC2CCN(CC(C) = O)CC2)c(nc2ccccc12)-c1ccccc1)c1ccccc1]

— PMC11827156 (Malaria Journal, 2025)
